Experimental data as given in ChEMBL document CHEMBL2157880, “Synthesis, antimycobacterial and antibacterial activity of ciprofloxacin derivatives containing a N-substituted benzyl moiety” (2012).
Converted amounts (≈) assume the structure as drawn.

The compounds below were run on Pseudomonas aeruginosa (assay: Antibacterial activity against Pseudomonas aeruginosa 10-18 after 18 to 24 hrs by NCCLS method).
Format: functional
In short: (§1)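 Standard NCCLS (M100-S11) MIC testing against Gram-positive and Gram-negative strains. Plates were incubated at 35 °C for 18–24 h. The MIC was read as the lowest concentration giving complete inhibition of visible bacterial growth.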
Compound `COc1cc(CN2CCN(c3cc4c(cc3F)c(=O)c(C(=O)O)cn4C3CC3)CC2)cc(OC)c1OC` has an MIC of 128 µg/mL (≈ 250 µM).

What follows are compounds tested on Klebsiella pneumoniae (assay: Antibacterial activity against extended spectrum beta-lactamases producing Klebsiella pneumoniae 10-1 after 18 to 24 hrs by NCCLS method).
Format: functional
In short: as §1
`COc1cc(CN2CCN(c3cc4c(cc3F)c(=O)c(C(=O)O)cn4C3CC3)CC2)cc(OC)c1OC` was tested, and the MIC was greater than 128 µg/mL.

What follows are compounds tested on Staphylococcus aureus (assay: Antibacterial activity against methicillin-resistant Staphylococcus aureus 10-11 after 18 to 24 hrs by NCCLS method).
Format: functional
In short: (§2)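 Incubated at 35 °C for 18–24 h under NCCLS (M100-S11) standards. MIC was read as the lowest concentration giving complete inhibition of visible bacterial growth.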
Work on `COc1cc(CN2CCN(c3cc4c(cc3F)c(=O)c(C(=O)O)cn4C3CC3)CC2)cc(OC)c1OC` yielded an MIC of 64 µg/mL (≈ 125 µM).

The compounds below were run on Klebsiella pneumoniae (assay: Antibacterial activity against extended spectrum beta-lactamases producing Klebsiella pneumoniae 10-2 after 18 to 24 hrs by NCCLS method).
Format: functional
In short: as §1
`COc1cc(CN2CCN(c3cc4c(cc3F)c(=O)c(C(=O)O)cn4C3CC3)CC2)cc(OC)c1OC` showed an MIC greater than 128 µg/mL.

Each compound was assayed on Streptococcus pneumoniae (assay: Antibacterial activity against Streptococcus pneumoniae 10-6 after 18 to 24 hrs by NCCLS method).
Format: functional
In short: as §1
With `COc1cc(CN2CCN(c3cc4c(cc3F)c(=O)c(C(=O)O)cn4C3CC3)CC2)cc(OC)c1OC` the MIC was 64 µg/mL (≈ 125 µM).

What follows are compounds tested on Escherichia coli (assay: Antibacterial activity against Escherichia coli 10-3 after 18 to 24 hrs by NCCLS method).
Format: functional
In short: as §1
In the case of `COc1cc(CN2CCN(c3cc4c(cc3F)c(=O)c(C(=O)O)cn4C3CC3)CC2)cc(OC)c1OC`, the MIC is reported as greater than 128 µg/mL.

What follows are compounds tested on Escherichia coli (assay: Antibacterial activity against extended spectrum beta-lactamases producing Escherichia coli 10-3 after 18 to 24 hrs by NCCLS method).
Format: functional
In short: as §1
`COc1cc(CN2CCN(c3cc4c(cc3F)c(=O)c(C(=O)O)cn4C3CC3)CC2)cc(OC)c1OC` was tested, and the MIC was greater than 128 µg/mL.

What follows are compounds tested on Streptococcus pneumoniae (assay: Antibacterial activity against Streptococcus pneumoniae 10-1 after 18 to 24 hrs by NCCLS method).
Format: functional
In short: as §1
`COc1cc(CN2CCN(c3cc4c(cc3F)c(=O)c(C(=O)O)cn4C3CC3)CC2)cc(OC)c1OC` was tested, and the MIC was 4 µg/mL (≈ 7.82 µM).

These compounds were tested on Enterococcus faecalis (assay: Antibacterial activity against Enterococcus faecalis 10-7 after 18 to 24 hrs by NCCLS method).
Format: functional
In short: as §1
`COc1cc(CN2CCN(c3cc4c(cc3F)c(=O)c(C(=O)O)cn4C3CC3)CC2)cc(OC)c1OC` gave an MIC of 64 µg/mL (≈ 125 µM).

The compounds below were run on Enterococcus faecium (assay: Antibacterial activity against Enterococcus faecium 10-6 after 18 to 24 hrs by NCCLS method).
Format: functional
In short: as §1
With `COc1cc(CN2CCN(c3cc4c(cc3F)c(=O)c(C(=O)O)cn4C3CC3)CC2)cc(OC)c1OC` the MIC was 4 µg/mL (≈ 7.82 µM).

Each compound was assayed on Klebsiella pneumoniae (assay: Antibacterial activity against Klebsiella pneumoniae 10-3 after 18 to 24 hrs by NCCLS method).
Format: functional
In short: as §1
With `COc1cc(CN2CCN(c3cc4c(cc3F)c(=O)c(C(=O)O)cn4C3CC3)CC2)cc(OC)c1OC` the MIC was 32 µg/mL (≈ 62.6 µM).

What follows are compounds tested on Pseudomonas aeruginosa (assay: Antibacterial activity against Pseudomonas aeruginosa 10-15 after 18 to 24 hrs by NCCLS method).
Format: functional
In short: as §1
`COc1cc(CN2CCN(c3cc4c(cc3F)c(=O)c(C(=O)O)cn4C3CC3)CC2)cc(OC)c1OC` was tested, and the MIC was 64 µg/mL (≈ 125 µM).

What follows are compounds tested on Pseudomonas aeruginosa (assay: Antibacterial activity against Pseudomonas aeruginosa 10-9 after 18 to 24 hrs by NCCLS method).
Format: functional
In short: as §1
Compound `COc1cc(CN2CCN(c3cc4c(cc3F)c(=O)c(C(=O)O)cn4C3CC3)CC2)cc(OC)c1OC` has an MIC of 32 µg/mL (≈ 62.6 µM).

What follows are compounds tested on Enterococcus faecium (assay: Antibacterial activity against Enterococcus faecium 10-9 after 18 to 24 hrs by NCCLS method).
Format: functional
In short: as §1
In the case of `COc1cc(CN2CCN(c3cc4c(cc3F)c(=O)c(C(=O)O)cn4C3CC3)CC2)cc(OC)c1OC`, the MIC is reported as 32 µg/mL (≈ 62.6 µM).

These compounds were tested on Mycobacterium tuberculosis (assay: Antimycobacterial activity against Mycobacterium tuberculosis H37Rv ATCC 27294 by microplate alamar blue assay).
Format: functional
In short: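 Microplate Alamar Blue fluorescence assay on strain H37Rv ATCC 27294. MIC was the lowest concentration cutting fluorescence by ≥90% against the mean of replicate bacterium-only controls.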
`COc1cc(CN2CCN(c3cc4c(cc3F)c(=O)c(C(=O)O)cn4C3CC3)CC2)cc(OC)c1OC` showed an MIC of 32 µg/mL (≈ 62.6 µM).

Each compound was assayed on Staphylococcus aureus (assay: Antibacterial activity against methicillin-resistant Staphylococcus aureus 10-13 after 18 to 24 hrs by NCCLS method).
Format: functional
In short: as §2
For `COc1cc(CN2CCN(c3cc4c(cc3F)c(=O)c(C(=O)O)cn4C3CC3)CC2)cc(OC)c1OC`, the MIC was 128 µg/mL (≈ 250 µM).

Each compound was assayed on Staphylococcus aureus (assay: Antibacterial activity against methicillin-resistant Staphylococcus aureus 10-15 after 18 to 24 hrs by NCCLS method).
Format: functional
In short: as §2
`COc1cc(CN2CCN(c3cc4c(cc3F)c(=O)c(C(=O)O)cn4C3CC3)CC2)cc(OC)c1OC` showed an MIC of 32 µg/mL (≈ 62.6 µM).

Each compound was assayed on Staphylococcus epidermidis (assay: Antibacterial activity against methicillin-resistant Staphylococcus epidermidis 10-13 after 18 to 24 hrs by NCCLS method).
Format: functional
In short: as §2
`COc1cc(CN2CCN(c3cc4c(cc3F)c(=O)c(C(=O)O)cn4C3CC3)CC2)cc(OC)c1OC` was tested, and the MIC was 32 µg/mL (≈ 62.6 µM).

These compounds were tested on Staphylococcus epidermidis (assay: Antibacterial activity against methicillin-sensitive Staphylococcus epidermidis 10-15 after 18 to 24 hrs by NCCLS method).
Format: functional
In short: as §2
`COc1cc(CN2CCN(c3cc4c(cc3F)c(=O)c(C(=O)O)cn4C3CC3)CC2)cc(OC)c1OC` showed an MIC of 32 µg/mL (≈ 62.6 µM).
